Assay results: article PMC3090455 (Analytical biochemistry, 2011)
One block for each molecule: values may come before it.

Columns and labels:
[1] = Background; type: physicochemical; details: [S] 50 μM, Tris/HCl 100 mM pH 9.0, 0.1 mg/mL BSA, 37°C, 4-nitrophenol absorbance
Method in brief: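 Enzyme-free control wells held Tris/HCl (100 mM, pH 9.0, 0.1 mg/mL BSA), preincubated 5 min at 37°C. Substrate was added from a 5 mM DMSO stock working solution to 50 μM final, and product was read kinetically for 5 min. Read-out was 4-nitrophenol absorbance at […] fluorescence (ex 355/em 450 or ex 330/em 465 nm). Signals were converted to molar amounts via 0.005–0.5 μM standard curves; 8 replicates.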

[2] = biological target: T1, rat mEH (Rattus norvegicus, UniProt P07687); assay: Specific activity of rat mEH for absorbent/fluorescent substrates; type: biochemical; details: [S] 50 μM, pH 9.0, 37°C, 4-nitrophenyl substrates
T1 sequence (P07687 1-455): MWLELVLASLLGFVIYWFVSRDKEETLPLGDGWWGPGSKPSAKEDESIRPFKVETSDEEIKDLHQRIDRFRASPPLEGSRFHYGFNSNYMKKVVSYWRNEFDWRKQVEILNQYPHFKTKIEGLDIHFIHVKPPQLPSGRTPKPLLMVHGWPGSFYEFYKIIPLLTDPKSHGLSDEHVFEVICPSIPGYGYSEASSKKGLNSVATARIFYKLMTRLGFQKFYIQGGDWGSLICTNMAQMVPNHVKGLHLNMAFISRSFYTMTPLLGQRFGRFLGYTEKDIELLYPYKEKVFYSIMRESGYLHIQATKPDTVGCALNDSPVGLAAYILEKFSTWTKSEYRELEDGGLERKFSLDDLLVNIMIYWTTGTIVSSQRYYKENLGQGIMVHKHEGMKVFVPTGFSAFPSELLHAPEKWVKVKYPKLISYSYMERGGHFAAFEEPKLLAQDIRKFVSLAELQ
Method in brief: (§1)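 Partially purified recombinant enzyme (0.5–80 μg/mL final) in 100 mM Tris/HCl pH 9.0 with 0.1 mg/mL BSA, preincubated 5 min at 37°C. Substrate added at 50 μM final from 5 mM DMSO stock; buffer-only wells gave background. Read kinetically for 5 min: 4-nitrophenol at 450 nm, or fluorescence (coumarin ex 355/em 450; naphthaldehyde ex 330/em 465). Signals converted via standard curves (0.005–0.5 μM); 8 replicates.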

[3] = biological target: T2, human mEH (Homo sapiens, UniProt P07099); assay: Specific activity of human mEH for absorbent/fluorescent substrates; type: biochemical; details: [S] 50 μM, pH 9.0, 37°C, 4-nitrophenyl substrates
T2 sequence (P07099 1-455): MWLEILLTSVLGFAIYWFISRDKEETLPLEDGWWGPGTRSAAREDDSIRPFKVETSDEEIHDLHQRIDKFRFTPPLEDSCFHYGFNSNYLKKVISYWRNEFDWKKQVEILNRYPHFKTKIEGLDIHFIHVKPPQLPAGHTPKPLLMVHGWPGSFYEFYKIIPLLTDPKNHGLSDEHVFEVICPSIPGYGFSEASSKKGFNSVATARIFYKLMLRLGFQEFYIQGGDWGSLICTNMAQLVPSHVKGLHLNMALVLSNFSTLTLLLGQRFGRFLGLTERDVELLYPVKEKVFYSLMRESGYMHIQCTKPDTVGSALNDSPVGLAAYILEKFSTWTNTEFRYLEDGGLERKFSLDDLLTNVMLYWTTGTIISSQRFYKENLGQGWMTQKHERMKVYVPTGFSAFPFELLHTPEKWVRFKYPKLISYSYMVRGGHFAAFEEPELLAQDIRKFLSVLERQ
Method in brief: as §1

[4] = biological target: T1, rat mEH; assay: High throughput screening end-point assay with 11, rat mEH; type: biochemical; details: [I] 10 μM, [11] 25 μM, 30 min end-point, room temperature
Method in brief: (§2)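 End-point screen of a pesticide library at 10 μM final. Recombinant partially purified enzyme (human 1.6, rat 0.5 μg/mL final) in 100 mM Tris/HCl pH 8.5 with 0.1 mg/mL BSA, preincubated with compounds 5 min at 30°C. Substrate added to 25 μM, then 30 min at room temperature in the dark before fluorescence reading (ex 330/em 465 nm). Buffer-only background and full-activity control wells; duplicate averages.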

[5] = biological target: T2, human mEH; assay: High throughput screening end-point assay with 11, human mEH; type: biochemical; details: [I] 10 μM, [11] 25 μM, 30 min end-point, room temperature
Method in brief: as §2

[6] = tested on: mEH; assay: Retest of screening hits in inhibition potency assay with 11; type: biochemical; details: 10 μM
Method in brief: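 Hits from the library screen retested at 10 μM in the kinetic fluorescent format: 5 min preincubation with partially purified enzyme in Tris/HCl pH 8.5 with BSA at 30°C. Then 25 μM substrate, with 6-methoxy-2-naphthaldehyde monitored for 10 min.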

[7] = tested on: mEH; assay: Retest of screening hits with cSO as substrate; type: biochemical; details: suggests false positive in fluorescent assay
[8] = biological target: T1, rat mEH; assay: Inhibition potency assay with fluorescent substrate 11, rat mEH; type: biochemical
Method in brief: (§3)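 Kinetic fluorescent format: baculovirus-expressed, partially purified enzyme in 100 mM Tris/HCl pH 8.5 with 0.1 mg/mL BSA (final human 1.6, rat 0.5 μg/mL), preincubated 5 min at 30°C with inhibitor (0–200 μM final, from DMSO). Substrate at 25 μM final (rat also tested at 2.5 μM). Naphthaldehyde followed 10 min at 30°C. IC50 regressed from ≥6 points in the linear region; three runs, each in triplicate.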

[9] = biological target: T2, human mEH; assay: Inhibition potency assay with fluorescent substrate 11, human mEH; type: biochemical
Method in brief: as §3

[10] = biological target: T1, rat mEH; assay: Inhibition potency assay with [3H]-cSO radiochemical substrate, rat mEH; type: biochemical
Method in brief: (§4)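 Radiochemical format with [3H]-cis-stilbene oxide at 50 μM final. Partially purified recombinant enzyme: rat 1.0, human 3.2 μg/mL. Reaction in 100 mM Tris/HCl pH 9.0 with 0.1 mg/mL BSA, 5 min at 30°C, quenched with isooctane to extract remaining epoxide. Radioactive diol in the aqueous phase counted by liquid scintillation; run in triplicate.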

[11] = biological target: T2, human mEH; assay: Inhibition potency assay with [3H]-cSO radiochemical substrate, human mEH; type: biochemical
Method in brief: as §4

[12] = substrate: COc1ccc2cc(C(C#N)OC(=O)OCC3CO3)ccc2c1; assay: Kinetic constants determination, rat mEH; type: biochemical; details: other: Tris/HCl pH 9.0 100 mM, 0.1 mg/mL BSA, 37°C
[13] = substrate: COc1ccc2cc(C(C#N)OC(=O)OCC3CO3)ccc2c1; assay: Kinetic constants determination, human mEH; type: biochemical; details: other: Tris/HCl pH 9.0 100 mM, 0.1 mg/mL BSA, 37°C
[14] = IC50, Rat mEH, 11 as substrate, [11] 25 μM, enzyme 0.5 μg/mL, pH 8.5, 30°C

- background hydrolysis [1]: 0.31 ± 0.02 nmol/min
- Rat mEH S/B (signal to background ratio) [2]: 5
- Rat mEH S/N (signal to noise ratio) [2]: 32
- Rat mEH Spec. act. [2]: 29 ± 2 nmol/min/mg
- Rat mEH Z' (screening window coefficient) [2]: 0.67
- Human mEH S/B (signal to background ratio) [3]: 3
- Human mEH S/N (signal to noise ratio) [3]: 53
- Human mEH Spec. act. [3]: 51 ± 2 nmol/min/mg
- Human mEH Z' (screening window coefficient) [3]: 0.82
Molecule: O=C(OCC1CO1)Oc1ccc([N+](=O)[O-])cc1 (stereo not drawn) [compound 6, 4-Nitrophenyl (oxiran-2-yl)methyl carbonate]

Molecule: Brc1ccc(Oc2ccc(Br)cc2Br)c(Br)c1 [BDE47]
- inhibition of rat mEH in library screen [4]: significant inhibition
- inhibition of human mEH in library screen [5]: significant inhibition
- mEH inhibition on retest with 11 in the inhibition potency assay [6]: confirmed mEH inhibition
- mEH inhibition with cSO as substrate [7]: no inhibition was observed

Molecule: CCCCCCCC/C=C/CCCCCCCC(N)=O [B, elaidamide]
- IC50 ([8]; read-out: IC50, Rat mEH, 11 as substrate, [11] 25 μM, enzyme 0.5 μg/mL, pH 8.5, 30°C): 63000 ± 5000 nM
- IC50 ([9]; read-out: IC50, Human mEH, 11 as substrate, [11] 25 μM, enzyme 1.6 μg/mL, pH 8.5, 30°C): 140000 ± 13000 nM
- IC50 ([10]; read-out: IC50, Rat mEH, cSO as substrate, [cSO] 50 μM, enzyme 1.0 μg/mL): 500 ± 100 nM
- IC50 ([11]; read-out: IC50, Human mEH, cSO as substrate, [cSO] 50 μM, enzyme 3.2 μg/mL): 1000 ± 100 nM

- IC50 [8, 14]: 4200 ± 700 nM
- IC50 ([8]; IC50, rat mEH, 11 as substrate near its KM, [11] = 2.5 μM): 500 nM
- IC50 [10]: 400 ± 100 nM
- IC50 [11]: 500 ± 100 nM
Molecule: CCCCCCCCCSC(C)C(N)=O (stereo not drawn) [A, 2-nonylsulfanyl-propionamide]

Molecule: CC(C)[C@H](C(=O)O[C@H](C#N)c1cccc(Oc2ccccc2)c1)c1ccc(Cl)cc1 [Asana]
- inhibition of rat mEH in library screen [4]: significant inhibition
- inhibition of human mEH in library screen [5]: significant inhibition
- mEH inhibition on retest with 11 in the inhibition potency assay [6]: confirmed mEH inhibition
- mEH inhibition with cSO as substrate [7]: no inhibition was observed

- IC50 [8, 14]: 123000 ± 13000 nM
- IC50 [9]: > 200000 nM
- IC50 [10]: 1100 ± 100 nM
- IC50 [11]: 2600 ± 300 nM
Molecule: CCCCCCC(O)CCCCCCCCCCC(N)=O (stereo not drawn) [C, 12-hydroxy-octadecanamide]

Molecule: Oc1cc(Cl)ccc1Oc1ccc(Cl)cc1Cl [triclosan]
- inhibition of rat mEH in library screen [4]: significant inhibition
- inhibition of human mEH in library screen [5]: significant inhibition
- mEH inhibition on retest with 11 in the inhibition potency assay [6]: confirmed mEH inhibition
- mEH inhibition with cSO as substrate [7]: no inhibition was observed

B1: rat mEH (Rattus norvegicus) (protein)
chain: T1 sequence (P07687 1-455)
- Km [12]: 2.3 ± 0.4 µM
- Vmax [12]: 0.089 µmol/min/mg
- Vmax/Km [12]: 40000 µL/min/mg

B2: human mEH (Homo sapiens) (protein)
chain: T2 sequence (P07099 1-455)
- Km [13]: 3.8 ± 0.6 µM
- Vmax [13]: 0.042 µmol/min/mg
- Vmax/Km [13]: 11000 µL/min/mg
